The source made the active and inactive calls. The calls are words filed in the database; no cut-off is given here.
Legend:
[1] = Increase in deoxy-D-glucose 2-[1.2-3H(N)] uptake in human Skeletal muscle cells at 10^-8 M after 72 hrs by scintillation counter relative to control; type: functional
Procedure, shortened: (§1)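 Differentiated human skeletal muscle cells (2 weeks in differentiation medium, until multinucleated syncytia were visible) were exposed for 72 h to test agent at 10−8 to 10−12 M. Cells were then given a 15 min pulse at 37 °C in modified KRB with 0.1% BSA, 0.1 mM glucose, tritiated deoxy-D-glucose and 100 nM insulin. Uptake was stopped with washes in 50 mM glucose, cells were lysed in NaOH, and counts per min were read by scintillation and compared with untreated control.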

[2] = system: INS-1E; experiment: (§2) Increase in glucose-stimulated insulin secretion in rat INS-1E cells at 1 uM after 60 mins in presence of 16.7 mM glucose; type: functional
Procedure, shortened: (§3)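 INS-1E cells were pre-cultured 72 h, then preincubated 15 min in M-KRB (pH 7.4, 1% BSA). They were exposed for 60 min at 37 °C to test agent diluted from a 10−3 M DMSO stock to final 10−12–10−6 M in M-KRB with 16.7 mM glucose, with DMSO equalized across solutions. Insulin in the supernatant was measured by RIA (anti-insulin antibody, 125I-insulin tracer, rat insulin standard), and cell protein by Bradford. Mean ± SEM is reported against the 16.7 mM glucose control.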

[3] = Increase in glucose-stimulated insulin secretion in rat INS-1E cells at 10^-10 M after 60 mins in presence of 16.7 mM glucose; type: functional; procedure, shortened: as §3
[4] = Increase in glucose-stimulated insulin secretion in rat INS-1E cells at 10^-8 M after 60 mins in presence of 16.7 mM glucose; type: functional; procedure, shortened: as §3
[5] = as §2; type: functional; procedure, shortened: as §3
[6] = Increase in glucose-stimulated insulin secretion in rat INS-1E cells at 10^-8 M after 72 hrs in presence of 16.7 mM glucose; type: functional
Procedure, shortened: (§4)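 INS-1E cells were seeded and grown 72 h at 37 °C in growth medium containing test agent at final 10−12, 10−10 or 10−8 M, with DMSO equalized. After a 15 min preincubation in M-KRB, cells were stimulated 60 min with M-KRB at 3.3 or 16.7 mM glucose. Supernatant insulin was measured by RIA. Mean ± SEM is compared with the control at the matching glucose level.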

[7] = Increase in glucose-stimulated insulin secretion in rat INS-1E cells at 10^-10 M after 72 hrs in presence of 16.7 mM glucose; type: functional; procedure, shortened: as §4
[8] = Increase in glucose-stimulated insulin secretion in rat INS-1E cells at 10^-8 M after 72 hrs in presence of 3.3 mM glucose; type: functional; procedure, shortened: as §4
[9] = organism: Homo sapiens; experiment: Effect on deoxy-D-glucose 2-[1.2-3H(N)] uptake in human Skeletal muscle cells at 10^-12 to 10^-10 M after 72 hrs by scintillation counter; type: functional; procedure, shortened: as §1
[10] = Decrease in glucose-stimulated insulin secretion in rat INS-1E cells at 10^-12 M after 72 hrs in presence of 3.3 mM glucose; design: scale not given: the % may be the effect or the level left

Row | SMILES | Activity [1] [%] | Activity [2] | Activity [3] [%] | Activity [4] [%] | Activity [5] [%] | Activity [6] [%] | Activity [7] [%] | Activity [8] [%] | Activity [9] | Activity [10] [%]
1 | CN(CCOc1ccc(CC2SC(=O)NC2=O)cc1)c1ccccn1 (stereo not given) [ROSIGLITAZONE] | 7 | – | – | – | – | – | – | – | – | –
2 | O=C(/C=C/c1ccc(O)c(O)c1)O[C@@H]1C[C@](O)(C(=O)O)C[C@@H](O)[C@H]1O | – | Active | – | – | – | – | – | – | – | –
3 | O=C(O)/C=C/c1ccc(O)c(O)c1 [CAFFEIC ACID] | – | – | 9 | 18 | 9 | 16 | – | – | – | –
4 | C[C@@]12CCc3occc3[C@H]1CC[C@@]13C[C@@H](CC[C@H]12)[C@@](O)(CO)C3 [CAFESTOL] | 8 | – | 12 | 12 | 16 | 34 | 68 | 27 | inactive | 15

Reference: ChEMBL document CHEMBL3632531, “Cafestol, a Bioactive Substance in Coffee, Stimulates Insulin Secretion and Increases Glucose Uptake in Muscle Cells: Studies in Vitro” (2015)
